Consider one molecule from ChEMBL document CHEMBL5260824, “9-Deazapurines as Broad-Spectrum Inhibitors of the ABC Transport Proteins P-Glycoprotein, Multidrug Resistance-Associated Protein 1, and Breast Cancer Resistance Protein” (J Med Chem, 2017).

Assay [1] deals with H69AR. Nature of the assay: Reversal of Daunorubicin resistance in human NCI-H69AR cells assessed as Daunorubicin GI50 at 1 uM measured for 72 hrs by MTT assay. The format is functional. In outline: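 Reversal assay: resistant lines (A2780/ADR, H69AR, MDCK II BCRP) and parental lines seeded as for MTT assay with modulator solutions of 1, 10 and 100 µM added (final 0.1, 1, 10 µM) and daunorubicin (P-gp, MRP1) or SN-38 (BCRP) at final 10 nM–10 µM. 72 h, MTT read-out; GI50 by variable-slope fit. Resistance factor = resistant/sensitive GI50; potentiation factor = GI50 without/with modulator.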
A general note: Tetrazolium assays rely on reduction of a dye to a coloured formazan, in cell work by metabolically active cells.

In assay [2] the target is ATP-dependent translocase ABCB1 (Homo sapiens, UniProt P08183). Nature of the assay: Inhibition of P-gp (unknown origin) incubated for 30 mins by calcein AM analysis. In outline:
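A2780/ADR cells (doxorubicin-selected, P-gp overexpressing), about 30,000 per well in Krebs-HEPES buffer pH 7.4, incubated 30 min at 37 °C with compound (100 nM–100 µM added solutions). Calcein AM (3.125 µM solution added) then fluorescence read every 60 s at 37 °C, ex 485/em 520 nm; slope over minutes 5–30 plotted vs log concentration. Cyclosporine A 10 µM = 100% inhibition, buffer = 0%.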

Assay [3] deals with T1, Broad substrate specificity ATP-binding cassette transporter ABCG2 (Homo sapiens, UniProt Q9UNQ0).
T1 sequence (Q9UNQ0 whole entry): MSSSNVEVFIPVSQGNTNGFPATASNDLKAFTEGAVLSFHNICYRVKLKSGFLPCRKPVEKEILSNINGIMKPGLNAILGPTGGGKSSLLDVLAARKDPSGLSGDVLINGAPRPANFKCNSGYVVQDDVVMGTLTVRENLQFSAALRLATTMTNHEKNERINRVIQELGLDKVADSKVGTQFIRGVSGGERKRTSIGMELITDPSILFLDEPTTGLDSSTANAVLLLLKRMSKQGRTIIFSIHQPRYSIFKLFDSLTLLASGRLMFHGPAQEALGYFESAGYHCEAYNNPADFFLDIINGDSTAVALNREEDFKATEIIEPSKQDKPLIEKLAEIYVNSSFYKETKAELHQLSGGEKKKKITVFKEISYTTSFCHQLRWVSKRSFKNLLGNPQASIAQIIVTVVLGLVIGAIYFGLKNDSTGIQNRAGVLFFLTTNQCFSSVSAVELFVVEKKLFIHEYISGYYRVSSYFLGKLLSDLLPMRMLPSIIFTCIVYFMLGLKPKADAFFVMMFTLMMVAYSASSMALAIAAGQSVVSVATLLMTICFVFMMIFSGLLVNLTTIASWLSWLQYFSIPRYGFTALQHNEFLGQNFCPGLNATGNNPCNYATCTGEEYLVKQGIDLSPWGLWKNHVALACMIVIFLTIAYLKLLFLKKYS
The assay can be described thus: Inhibition of BCRP (unknown origin) expressed in dog MDCK-II cells using pheophorbide A as substrate preincubated for 20 mins followed by substrate addition and measured after 120 mins by flow cytometry analysis. The format is cell-based. A digest of the protocol:
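MDCK II cells transfected with human wild-type BCRP cDNA C-terminally fused to GFP, grown in DMEM/10% FBS. About 45,000 cells per well preincubated 20 min at 37 °C, 5% CO2 with compound (100 nM–100 µM added solutions), then pheophorbide A (5 µM solution added) for 120 min to steady state. Resuspended; flow cytometry, 488 nm excitation, FL3 (≥670 nm); GFP in FL1. Reference inhibitor 24 at 10 µM = 100%.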
On the technique in general: In flow cytometry, cells or beads pass a laser one at a time.

Assay [4] has as its system A2780. Nature of the assay: Antiproliferative activity against human A2780 cells assessed as reduction in cell viability measured for 72 hrs bt MTT assay. Type of assay: functional.

ATP-dependent translocase ABCB1, sequence (P08183 whole entry): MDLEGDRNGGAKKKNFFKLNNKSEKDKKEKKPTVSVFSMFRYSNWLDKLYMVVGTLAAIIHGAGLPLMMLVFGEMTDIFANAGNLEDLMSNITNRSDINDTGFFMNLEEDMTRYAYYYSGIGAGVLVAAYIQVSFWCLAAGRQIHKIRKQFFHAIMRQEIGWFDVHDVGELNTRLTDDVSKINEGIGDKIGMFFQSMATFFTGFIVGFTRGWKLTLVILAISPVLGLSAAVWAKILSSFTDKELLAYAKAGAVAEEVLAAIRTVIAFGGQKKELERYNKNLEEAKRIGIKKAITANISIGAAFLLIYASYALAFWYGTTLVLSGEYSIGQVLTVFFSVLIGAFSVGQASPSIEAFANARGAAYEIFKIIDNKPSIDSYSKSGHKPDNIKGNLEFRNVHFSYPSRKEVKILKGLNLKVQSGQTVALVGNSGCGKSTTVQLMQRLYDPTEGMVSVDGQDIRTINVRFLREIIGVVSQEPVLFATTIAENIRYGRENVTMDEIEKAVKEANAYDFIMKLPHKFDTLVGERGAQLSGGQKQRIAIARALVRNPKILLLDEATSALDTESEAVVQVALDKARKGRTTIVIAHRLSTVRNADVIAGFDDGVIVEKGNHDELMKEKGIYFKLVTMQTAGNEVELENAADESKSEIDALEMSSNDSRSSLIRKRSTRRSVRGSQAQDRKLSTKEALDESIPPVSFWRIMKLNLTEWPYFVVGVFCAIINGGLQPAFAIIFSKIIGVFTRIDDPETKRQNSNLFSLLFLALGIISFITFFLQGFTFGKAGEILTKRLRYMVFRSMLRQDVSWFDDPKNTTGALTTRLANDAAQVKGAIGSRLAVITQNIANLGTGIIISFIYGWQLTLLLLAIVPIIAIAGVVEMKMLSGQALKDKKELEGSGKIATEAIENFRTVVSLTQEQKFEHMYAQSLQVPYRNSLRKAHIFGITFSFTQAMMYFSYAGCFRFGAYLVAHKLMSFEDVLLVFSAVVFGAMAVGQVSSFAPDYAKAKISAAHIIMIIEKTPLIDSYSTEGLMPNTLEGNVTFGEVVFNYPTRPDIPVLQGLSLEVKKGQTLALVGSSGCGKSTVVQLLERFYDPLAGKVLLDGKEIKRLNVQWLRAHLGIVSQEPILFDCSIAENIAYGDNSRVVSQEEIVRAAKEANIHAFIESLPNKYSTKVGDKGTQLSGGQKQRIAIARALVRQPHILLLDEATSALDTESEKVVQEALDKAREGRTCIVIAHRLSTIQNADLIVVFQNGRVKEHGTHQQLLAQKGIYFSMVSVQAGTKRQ

With `N#Cc1cn(CCCc2ccccc2)c2c(N3CCN(CCc4c[nH]c5ccccc45)CC3)ncnc12`, the GI50 – broadly, the concentration giving 50% growth inhibition – in assay [1] was determined as 1.17 µM; in assay [4] it was 6.36 µM. In addition, the figures for the IC50 in assay [2] and in assay [3] were 1.46 µM and 1.69 µM, respectively.
